Source: PubChem (several laboratories)
DTT redox prof – compounds producing H2O2 with reducing agent – biochemical, NIH compound library profiling, artefact control for MLSCN library redox annotation, primary screen. 200,000 tested, 0.03% active. AID 878. activation, % at 10 µM. DTT-dependent redox cycling H2O2, phenol red/HRP absorbance; 100% = 100 µM peroxide control, 0% = buffer;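 active = activation of at least 50% relative to the plate's high and low controls in the primary single-dose screen; inactive = activation below 50%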;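 note: compound incubated with DTT at 0.8 mM final as the reducing agent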
Lipid droplet – hepatic lipid droplet formation modulation. 240,000 tested, 0.4% active. AML12 mouse hepatocytes, oleate lipid droplets, BODIPY imaging. AID 1656. inhibition, % at 6.5 µM;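 active = lipid droplet intensity inhibited by at least 50%, with more than 500 cells counted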
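Material: mouse AML12 hepatocyte cell line, fixed after treatment; Timing: compound with oleate, overnight; Technique: high-content imaging of BODIPY-stained droplets and DAPI nuclei; Probe or stimulus: oleate, 100 µM final; Dosing: compound at 6.5 µM only.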
T cruzi inh – blocks replication of Trypanosoma cruzi; T. cruzi beta-gal in NIH3T3, luminescence, 90 h; inhibition, % (no concentration beside the values); 300,000 tested, 1.4% active;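 active = mean inhibition across valid replicates above about 55%, limit read from the data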;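 note: signal also drops with host cell toxicity which is not excluded here; 0% = plate median of DMSO wells and 100% = zero luminescence signal; higher percent means less beta-gal luminescence so fewer parasites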
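compound dosing = single 50 nL compound addition per well in DMSO | material = NIH/3T3 host cells with β-galactosidase reporter T. cruzi | input = 5,000 host fibroblasts per well | timing = ≥90 h infection period, 3 h prior cell attachment | read-out basis = percent inhibition of parasite-derived β-gal signal | detection = GalScreen β-gal luminescence, detergent lysis, 60 min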
L major viab – Leishmania major promastigote growth inhibition; Leishmania major promastigotes, resazurin fluorescence viability; 200,000 tested, 9% active; inhibition, % at 10 µM; in the data active = inhibition above about 50%;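 note: promastigotes grown with compound for 44 hours at 28 °C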
MPTP inh – permeability transition pore inhibition; isolated mouse mitochondria, Ca2+ swelling absorbance, 30 min; inhibition, % at 10 µM; 360,000 tested, 1.4% active; AID 602449;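 active = inhibition of 50% or more, scaled per plate between neutral and stimulator controls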;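 note: 0% = DMSO wells given calcium and 100% = 1 mM EGTA wells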
Starred values were filed as active, the others as inactive; . = no result given. Only a selection was taken, and hits are over-represented in it overall.

SMILES | DTT redox prof | Lipid droplet | T cruzi inh | L major viab | MPTP inh
O=C(c1cc(-c2ccncc2)nc2ccc(Br)cc12)N1CCN(Cc2ccc3c(c2)OCO3)CC1 | -0.8 | . | 79.3* | 45.5 | -3.1
CC(NC(=O)COC(=O)[C@@H]1CCCN1S(=O)(=O)c1ccccc1F)C12CC3CC(CC(C3)C1)C2 (some centres undefined) | 0.0 | 4.7 | -2.9 | 95.6* | 2.7
O=C(O)c1ccc(S(=O)(=O)c2ccc([N+](=O)[O-])cc2[N+](=O)[O-])cc1 | . | 8.5 | 31.4 | . | -0.9
COc1ccc(/C=N/NC(=O)c2cc(C34CC5CC(CC(C5)C3)C4)[nH]n2)cc1OC | 0.6 | 7.3 | 1.4 | 26.7 | 4.3
O=C1CCCC2=C1C(c1ccc(Cl)cc1)n1c(s/c(=C\c3ccc4ccncc4c3)c1=O)=N2 (centres undefined) | -0.2 | 1.4 | -22.6 | 98.3* | -0.1
Cc1cc(C)n2nc(C(=O)Nc3cccc(S(=O)(=O)N(C)c4ccccc4)c3)nc2n1 | . | -12.4 | 5.0 | . | 1.2
Cn1c(NC(=O)c2ccccc2NC(=O)C(C)(C)C)nc2ccccc21 | -0.3 | -2.3 | 17.7 | 77.2* | -0.4
COc1ccccc1Oc1ccc(S(=O)(=O)N2CCCC2)cc1 | 0.8 | 0.4 | 9.5 | 99.3* | -2.4
CN1/C(=C\C(=O)c2ccccc2Cl)c2ccccc2CC1(C)C | 0.4 | -41.4 | 29.1 | 70.3* | -0.3
O=C(CN1CCN(Cc2ccccc2)CC1)Nc1ccc2c(c1)CCC2 | -1.2 | 2.5 | 5.6 | 74.2* | -1.0
COc1ccc(NC(=O)N(C2CCCCC2)C(C)c2cccnc2)c(OC)c1 (centres undefined) | 2.7 | . | 12.6 | 81.7* | 0.4
O=C(COC(=O)CNC(=O)c1ccccc1F)Nc1cccnc1Cl | -0.3 | 3.0 | -12.5 | 0.8 | -0.3
CSc1nc2ccccc2cc1/C=C(\C#N)c1ccccc1 | -6.0 | . | -23.5 | 0.5 | -2.6
COc1ccc(C2CC(c3ccc(Cl)cc3)Nc3nc(NC(=O)c4ccco4)nn32)cc1 (centres undefined) | 2.9 | -7.0 | 31.1 | 11.6 | -3.8
O=C(/C=C/c1cccc(O)c1)c1cccnc1 | -0.7 | 0.9 | -11.9 | 98.6* | 0.9
COc1cc(/C=N/Nc2nc3ccccc3[nH]2)ccc1O | 0.8 | 1.5 | -40.3 | 80.1* | -0.1
CC1CCC(C(C)C)C(OC(=O)Cn2c(-c3ccc(F)cc3)[n+](C)c3ccccc32)C1 (centres undefined) | 0.4 | -30.0 | . | 100.1* | 14.0
CCCCCC(=O)Nc1ccc(C2C(=O)c3ccccc3C2=O)cc1 | . | . | -9.9 | . | 2.5
CC(C)(C)c1nc(Sc2ccc([N+](=O)[O-])cn2)n[nH]1 | . | -1.7 | -9.6 | . | 0.5
C=CCc1cc(Cl)ccc1OCCCNC(C)C | 0.3 | -32.2 | 47.2 | 99.7* | -0.3
COc1ccc(NC(=S)N2CCC(N(C)CC3CCCO3)CC2)cc1Cl (centres undefined) | 0.0 | 4.2 | 4.1 | 95.3* | 0.2
CCN1/C(=C/C=C/c2oc3ccc(-c4ccccc4)cc3[n+]2CC)Oc2ccc(-c3ccccc3)cc21 | 1.7 | 120.1* | 89.8* | 100.4* | 36.7
COc1cc(C(=O)Nc2ccc(S(=O)(=O)N3CCCCC3C)cc2)cc(OC)c1OC (centres undefined) | -1.0 | . | 19.9 | 19.5 | 6.6
Cc1nc(SCC(=O)Nc2ccc3[nH]c(=O)[nH]c3c2)nc(C)c1C | . | . | . | . | -0.6
O=C(c1ccccc1)c1ccc(OCCCN2CCCCC2)cc1 | 1.4 | 7.9 | 20.8 | 99.3* | 0.0
SMILES | DTT redox prof | Lipid droplet | T cruzi inh | L major viab | MPTP inh
CC(C)COc1ccc(C(=O)CCN2CCCCC2)cc1 | -1.5 | . | -5.8 | 96.4* | 0.7
O=C(OCC(=O)N1CCOCC1)c1cc(-c2ccccc2)nc2ccccc12 | . | . | . | . | -0.4
CC(=O)N(c1ccc2oc(=O)sc2c1)S(=O)(=O)c1ccccc1 | 0.2 | . | -15.6 | -2.5 | -3.2
CCOc1ccccc1N(C(=O)Nc1ccc(Cl)cc1)C1=NCCS1 | 0.9 | 22.7 | 2.3 | 0.0 | 39.5
CCn1c(O)c(C2=c3ccccc3=NC2=O)c2cc(Br)ccc21 | 0.0 | -11.5 | 60.8* | 100.4* | .
CCOC(=O)C1CCN(Cc2ccc3ccccc3c2)CC1 | . | -2.8 | 3.1 | . | 0.5
COc1cccc(CN(c2ccc3c(c2)CCC3)S(=O)(=O)c2ccc(-n3cnnn3)c(OC)c2)c1 | 0.0 | -8.1 | 34.4 | 65.5* | -0.6
COc1cc(OC)cc(-c2c(C#Cc3ccsc3)c3cc(-c4cc(F)cc(F)c4)ccc3n2C)c1 | . | . | . | . | 0.3
OCCC1CN(Cc2nc(-c3ccccc3)cs2)CCN1C1CCCC1 (centres undefined) | -0.4 | -15.5 | 7.6 | 84.4* | 7.5
CCn1c2ccccc2c2cc(NC(=O)CSc3nnc(-c4cccc(OC)c4)n3N)ccc21 | -0.4 | -28.9 | 22.4 | 16.8 | 1.6
CN1CCN(C(=O)c2ccc3ccccc3c2)CC1 | 1.4 | . | 5.6 | 87.0* | -0.8
CCn1cc(C(=O)OCc2cccc(Br)c2)c(=O)c2ccc(C)nc21 | 0.3 | 0.6 | -3.5 | 14.1 | 5.3
CC1C(=O)CC(c2ccccc2)N(C)C1c1ccccc1 (centres undefined) | -1.6 | . | 0.5 | 2.4 | 0.1
COc1ccccc1NC(=S)N(Cc1cccnc1)Cc1ccco1 | -0.3 | 0.4 | 30.4 | 17.5 | -0.5
O=[N+]([O-])c1cccc(-c2nc(NCc3ccccc3)c3ccccc3n2)c1 | 0.4 | -3.9 | 45.6 | 58.4* | 24.7
Cc1ccc(NC(=O)c2oc3ccc(Br)cc3c2C)cc1S(=O)(=O)N1CCOCC1 | . | . | . | . | 2.7
COc1ccc(-c2cc(C(F)(F)F)n3ncc(C(=O)N4CCCCC4c4cccnc4)c3n2)cc1 (centres undefined) | -0.3 | -1.6 | 48.8 | 98.5* | 0.2
O=C(/C=C/c1ccc(O)cc1)c1ccccc1 | . | -2.0 | -1.4 | . | 2.7
Cc1n[nH]c(C)c1S(=O)(=O)N(C)Cc1ccco1 | . | . | . | . | 0.9
NNc1nc(-c2ccccc2)cs1 | -0.4 | 0.3 | 63.3* | 90.3* | -3.6
CCOC(=O)[C@H]1[C@H]2COc3ccc(Cl)cc3[C@@H]2N2C(=O)c3cc(F)ccc3NC(=O)[C@@]12C | . | . | . | . | -1.5
Cc1cc(C)c2nc(N3CCC(C(=O)NCCCN4CC(C)CC(C)C4)CC3)sc2c1 (centres undefined) | -0.4 | -2.6 | 58.9* | 98.6* | -8.3
Cc1ccc2cc(C#N)c(NCCNC(=O)C3CC3)nc2c1C | -0.7 | . | -11.5 | 9.4 | 10.5
COc1cc(C(=O)OCC(=O)NC(=O)NC2CCCCC2)cc(Cl)c1OC | . | . | -4.8 | . | -0.6
